The values below come from ChEMBL document CHEMBL1130297, “Synthesis of 5,6-dihydro-4-hydroxy-2-pyrones as HIV-1 protease inhibitors: the profound effect of polarity on antiviral activity” (J Med Chem, 1997).

Some results are limits rather than exact numbers.

Series [1] is described as follows: Cytotoxicity in CEM cells in the absence of virus. The series is classed as cell-based. Particulars: human, CEM (CCRF-CEM) cells; read-out: TC50 (the source's name). The gist of the method: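 Toxicity read in uninfected CEM cells (no virus present), run alongside the cellular antiviral protocol. Reported as TC50.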
Series [2] deals with Human immunodeficiency virus type 1 protease (Human immunodeficiency virus 1, UniProt Q72874). The series can be described thus: In vitro inhibition activity against HIV-1 protease. The method in brief: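 HIV-1 protease inhibition read by HPLC assay at pH 6.2, modified from an earlier method. Buffer: 1.0 mM dithiothreitol, 80 mM MES, 160 mM NaCl, 1.0 mM EDTA, 0.1% polyethylene glycol (MW 8000). Final protease concentration 1.5 nM. IC50 values reported.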

In another series the test system is CCRF-CEM. The series can be described thus: Antiviral activity in HIV infected CEM cells. The series is classed as functional, cell-based. Particulars: Homo sapiens. The method in brief:
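Cytopathic-effect protection assay in HIV-infected CEM cells by a standard protocol. EC50 taken as the concentration at which 50% of cells are protected from cytopathic effects.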

Consider `Cc1ccc(C(C)(C)C)c(SC2=C(O)OC(CCc3ccccc3)(c3ccc(OCCO)cc3)CC2=O)c1` (stereo not drawn), for which the CC50 in series [1] was found to be 23 µM. Moreover, in series [2], the IC50 was 0.012 µM. For the same molecule, a half-maximal response in the series with CCRF-CEM (EC50) required 9.4 µM.

Regarding `Cc1cc(SC2=C(O)OC(CCc3ccc(O)cc3)(c3ccccc3)CC2=O)c(C(C)(C)C)cc1CO` (stereo not drawn), the CC50 in series [1] was over 100 µM. In series [2], this molecule yielded an IC50 of 0.0017 µM. In addition, the response with CCRF-CEM was half-maximal at 4.7 µM (EC50).

For the molecule `Cc1cc(SC2=C(O)OC(CCc3ccc(N)cc3)(C3CCCCC3)CC2=O)c(C(C)(C)C)cc1CO` (stereo not drawn), in series [1], the CC50 came to 80 µM. The molecule further gave an IC50 in series [2] of 0.0032 µM. Besides, the EC50 in the series on CCRF-CEM stood at 1.4 µM.

For `Cc1ccc(C(C)(C)C)c(SC2=C(O)OC(CCc3ccc(O)cc3)(c3ccccc3)CC2=O)c1` (stereo not drawn), the CC50 in series [1] turned out to be 69 µM. In series [2], this molecule yielded an IC50 of 0.011 µM. Also, in the series with CCRF-CEM, the EC50 was over 69 µM.

For `COc1ccc(C2(CCc3ccc(O)cc3)CC(=O)C(Sc3cc(C)c(CO)cc3C(C)(C)C)=C(O)O2)cc1` (stereo not drawn), the CC50 in series [1] was over 100 µM. The EC50 in the series with CCRF-CEM came to 2 µM.

With `Cc1cc(SC2=C(O)OC(CCc3ccc(O)cc3)(c3ccc(O)cc3)CC2=O)c(C(C)(C)C)cc1CO` (stereo not drawn), the CC50 in series [1] came out at 21 µM. The molecule further displayed an IC50 in series [2] of 0.12 µM. Further, the EC50 in the series on CCRF-CEM was over 21 µM.

For the molecule `COCc1cc(C(C)(C)C)c(SC2=C(O)OC(CCc3ccccc3)(c3ccc(OCCO)cc3)CC2=O)cc1C` (stereo not drawn), the CC50 in series [1] is 18 µM. Further, in series [2], the IC50 was 0.0045 µM. This molecule showed an EC50 with CCRF-CEM of over 18 µM.

Take `Cc1cc(SC2=C(O)OC(C)(CCc3ccc(O)cc3)CC2=O)c(C(C)(C)C)cc1CO` (stereo not drawn): in series [1], the CC50 was over 100 µM. Besides, in series [2], the IC50 was 0.0043 µM. Besides, the EC50 with CCRF-CEM stood at 2.5 µM.

`Cc1cc(SC2=C(O)OC(CCc3cccc(N)c3)(c3ccccc3)CC2=O)c(C(C)(C)C)cc1CO` (stereo not drawn): the CC50 in series [1] was found to be 23 µM. For the same molecule, the IC50 in series [2] worked out at 0.004 µM. In addition, in the series with CCRF-CEM, the EC50 stood at 3.1 µM.

With `Cc1cc(SC2=C(O)OC(CCc3ccccc3)(c3ccc(OCCO)cc3)CC2=O)c(C(C)(C)C)cc1O` (stereo not drawn), in series [1], the CC50 stood at 27 µM. The IC50 in series [2] was determined as 0.0037 µM. This molecule had an EC50 in the series with CCRF-CEM of 4.2 µM.

Take `Cc1ccc(C(C)(C)C)c(SC2=C(O)OC(CCc3ccc(N)cc3)(c3ccccc3)CC2=O)c1` (stereo not drawn): the CC50 in series [1] was found to be 54 µM. The molecule further came in with an IC50 in series [2] of 0.024 µM. Moreover, the EC50 in the series on CCRF-CEM is over 54 µM.

Take `Cc1cc(SC2=C(O)OC(CCc3cccc(O)c3)(c3ccccc3)CC2=O)c(C(C)(C)C)cc1CO` (stereo not drawn): the CC50 in series [1] was over 100 µM. Further, in series [2], the IC50 was 0.0025 µM. For the same molecule, in the series on CCRF-CEM, the EC50 was 6.1 µM.

On to `Cc1cc(SC2=C(O)OC(CCc3ccc(N)cc3)(c3ccccc3)CC2=O)c(C(C)(C)C)cc1CO` (stereo not drawn), for which the CC50 in series [1] is 94 µM. Also, the IC50 in series [2] came to 0.0031 µM. Moreover, the EC50 in the series with CCRF-CEM was found to be 3.7 µM.

`Cc1cc(SC2=C(O)OC(CCc3ccc(O)cc3)(C(C)C)CC2=O)c(C(C)(C)C)cc1CO` (stereo not drawn): in series [1], the CC50 was over 100 µM. The molecule also yielded an IC50 in series [2] of 0.0036 µM. For the same molecule, in the series on CCRF-CEM, a half-maximal response (EC50) required 0.6 µM.

With `Cc1ccc(C(C)(C)C)c(SC2=C(O)OC(CCc3ccccc3)(c3ccc(O)cc3)CC2=O)c1` (stereo not drawn), the CC50 in series [1] was found to be 23 µM. For the same molecule, half-maximal inhibition in series [2] (IC50) required 0.04 µM. For the same molecule, in the series on CCRF-CEM, the EC50 was over 23 µM.

Turning to `Cc1cc(SC2=C(O)OC(CCc3ccccc3)(c3ccccc3)CC2=O)c(C(C)(C)C)cc1CO` (stereo not drawn), the CC50 in series [1] worked out at 66 µM. Also, half-maximal inhibition in series [2] (IC50) was put at 0.0066 µM. In the series on CCRF-CEM, this molecule yielded an EC50 of 2.5 µM.

Take `COc1cc(C(C)(C)C)c(SC2=C(O)OC(CCc3ccccc3)(c3ccccc3)CC2=O)cc1C` (stereo not drawn): the CC50 in series [1] is 33 µM. The molecule further gave an IC50 in series [2] of 0.015 µM. The molecule further registered a 50% effective concentration (EC50) in the series on CCRF-CEM of over 33 µM.

As to `Cc1ccc(C(C)(C)C)c(SC2=C(O)OC(CCc3ccccc3)(c3ccc(N)cc3)CC2=O)c1` (stereo not drawn), the CC50 in series [1] was determined as 67 µM. This molecule came in with an IC50 in series [2] of 0.032 µM. The molecule further registered an EC50 in the series on CCRF-CEM of over 67 µM.

On to `Cc1cc(SC2=C(O)OC(CCc3ccc(O)cc3)(C3CCCCC3)CC2=O)c(C(C)(C)C)cc1CO` (stereo not drawn), for which, in series [1], the CC50 is 75 µM. The IC50 in series [2] amounted to 0.0041 µM. The same molecule displayed an EC50 in the series on CCRF-CEM of 0.5 µM.

As for `Cc1cc(SC2=C(O)OC(CCc3ccccc3)(c3ccc(OCCO)cc3)CC2=O)c(C(C)(C)C)cc1OCCO` (stereo not drawn), the CC50 in series [1] was 25 µM. The same molecule returned an IC50 in series [2] of 0.0064 µM. This molecule showed an EC50 in the series on CCRF-CEM of 1.8 µM.

Take `Cc1cc(SC2=C(O)OC(CCc3ccccc3)(c3ccccc3)CC2=O)c(C(C)(C)C)cc1OCCO` (stereo not drawn): in series [1], the CC50 stood at 20 µM. The molecule further showed an IC50 in series [2] of 0.0068 µM. Besides, in the series with CCRF-CEM, the EC50 was over 20 µM.

Take `Cc1cc(SC2=C(O)OC(CCc3ccccc3)(c3ccc(OCCO)cc3)CC2=O)c(C(C)(C)C)cc1CO` (stereo not drawn): in series [1], the CC50 is 67 µM. For the same molecule, in series [2], the IC50 worked out at 0.0014 µM. In the series on CCRF-CEM, this molecule displayed an EC50 of 4.2 µM.

Consider `Cc1cc(SC2=C(O)OC(CCc3ccccc3)(c3ccccc3)CC2=O)c(C(C)(C)C)cc1O` (stereo not drawn), for which the CC50 in series [1] is 23 µM. For the same molecule, the IC50 in series [2] was 0.033 µM. The same molecule registered an EC50 in the series with CCRF-CEM of over 23 µM.

On to `Cc1ccc(C(C)(C)C)c(SC2=C(O)OC(CCc3ccccc3)(c3ccccc3)CC2=O)c1` (stereo not drawn), for which the CC50 in series [1] stood at 55 µM. Besides, the EC50 in the series on CCRF-CEM is over 55 µM.

With `Cc1cc(SC2=C(O)OC(CCc3ccc(N)cc3)(C(C)C)CC2=O)c(C(C)(C)C)cc1CO` (stereo not drawn), the CC50 in series [1] was over 100 µM. The 50% inhibitory concentration (IC50) in series [2] was 0.0027 µM. This molecule also had an EC50 in the series on CCRF-CEM of 0.5 µM.
